Results taken from ChEMBL document CHEMBL3817832, “Optimizing Ligand Efficiency of Selective Androgen Receptor Modulators (SARMs)” (ACS Med Chem Lett, 2016).
≈ marks a conversion by molar mass, not a printed value. One block for each molecule: values may come before it.

How the values were obtained:
Androgen receptor = molecular target: T1, Androgen receptor (Homo sapiens, UniProt P10275); test: Modulation of human androgen receptor expressed in African green monkey CV1 cells after 24 hrs by luciferase reporter gene assay; assay type: cell-based, CV-1
T1 sequence (P10275 whole entry): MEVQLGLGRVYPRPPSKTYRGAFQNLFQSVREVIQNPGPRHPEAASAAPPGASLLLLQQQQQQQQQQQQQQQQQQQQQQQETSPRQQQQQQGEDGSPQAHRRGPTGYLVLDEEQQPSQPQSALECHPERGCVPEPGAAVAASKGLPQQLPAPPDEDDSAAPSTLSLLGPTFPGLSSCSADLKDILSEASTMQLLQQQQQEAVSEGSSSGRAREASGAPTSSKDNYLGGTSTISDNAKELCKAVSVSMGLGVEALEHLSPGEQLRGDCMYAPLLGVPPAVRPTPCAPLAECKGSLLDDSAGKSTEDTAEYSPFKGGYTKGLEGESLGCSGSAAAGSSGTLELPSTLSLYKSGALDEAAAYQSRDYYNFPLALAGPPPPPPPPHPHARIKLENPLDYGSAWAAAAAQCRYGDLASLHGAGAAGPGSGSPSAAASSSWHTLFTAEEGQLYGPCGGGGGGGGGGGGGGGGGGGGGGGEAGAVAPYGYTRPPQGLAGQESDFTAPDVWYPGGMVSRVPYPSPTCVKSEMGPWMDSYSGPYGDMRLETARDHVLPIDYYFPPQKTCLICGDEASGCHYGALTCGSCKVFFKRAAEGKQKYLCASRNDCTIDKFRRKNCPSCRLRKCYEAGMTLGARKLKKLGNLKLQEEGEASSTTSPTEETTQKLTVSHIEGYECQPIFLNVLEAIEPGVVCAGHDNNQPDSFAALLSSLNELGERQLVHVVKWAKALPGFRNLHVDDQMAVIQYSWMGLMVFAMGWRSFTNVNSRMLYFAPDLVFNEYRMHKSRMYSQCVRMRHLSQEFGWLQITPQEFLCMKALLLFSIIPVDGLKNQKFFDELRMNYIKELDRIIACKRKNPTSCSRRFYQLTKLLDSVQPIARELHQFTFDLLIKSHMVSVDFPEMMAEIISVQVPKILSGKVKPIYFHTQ
Procedure, shortened: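 Functional AR activity is read out by a luciferase reporter gene assay in mammalian cells transfected with the human AR gene. EC50 is derived from the response and reported as pEC50 (−log EC50).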

[1] = Kinetic aqueous solubility of the compound in PBS at pH 7.4 after 1 hr by chemiluminescent nitrogen detection method; assay type: physicochemical; details: read-out: Kinetic_solubility
Procedure, shortened: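 High-throughput kinetic aqueous solubility at pH 7.4. The test compound is added from a DMSO stock, and dissolved compound is quantified by chemiluminescent nitrogen detection (CLND).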

[2] = Oral bioavailability in Wistar Han rat at 10 mg/kg, administered as single dose via oral gavage by LC-MS/MS analysis; assay type: ADME, organism-based; details: in vivo
[3] = Half life in Wistar Han rat at 5 mg/kg, administered as single dose via oral gavage by LC-MS/MS analysis; assay type: ADME, organism-based; details: in vivo
[4] = […] in iv dosed Wistar Han rat administered as single dose by LC-MS/MS analysis; assay type: ADME, organism-based; details: in vivo

Structure (SMILES): N#Cc1ccc(C(O)(C2CCCC2)C(F)(F)F)cc1Cl (stereo not drawn)
EC50 (Androgen receptor): 3.16 nM

Structure (SMILES): Cc1c(C(O)(C#CC(C)(C)C)C(F)(F)F)ccc(C#N)c1Cl (stereo not drawn)
EC50 (Androgen receptor): 79.4 nM

Structure (SMILES): C/C=C(\C)C(O)(c1ccc(C#N)c(C(F)(F)F)c1)C(F)(F)F (stereo not drawn)
EC50 (Androgen receptor): 39.8 nM

EC50 (Androgen receptor): 2510 nM
Structure (SMILES): Cc1c(C#N)ccc(C(C)(O)C(F)(F)F)c1C (stereo not drawn)

Structure (SMILES): Cc1c(C(O)(C#CC2CC2)C(F)(F)F)ccc(C#N)c1Cl (stereo not drawn)
EC50 (Androgen receptor): 15.8 nM

Structure (SMILES): C=C(C)C(O)(c1ccc(C#N)c(C(F)(F)F)c1)C(F)(F)F (stereo not drawn)
EC50 (Androgen receptor): 31.6 nM

Structure (SMILES): Cc1c(C(O)(C(C)C)C(F)(F)F)ccc(C#N)c1Cl (stereo not drawn)
EC50 (Androgen receptor): 0.794 nM

Structure (SMILES): N#Cc1ccc(C(O)(c2cocn2)C(F)(F)F)cc1C(F)(F)F (stereo not drawn)
EC50 (Androgen receptor): 1.26 nM
solubility kinetic at 1 h [1]: > 700 µM
bioavailability [2]: 83%
half-life [3]: 480 min

Structure (SMILES): Cc1c(C(O)(c2cocn2)C(F)(F)F)ccc(C#N)c1C(F)(F)F (stereo not drawn)
EC50 (Androgen receptor): 0.501 nM
solubility kinetic at 1 h [1]: > 400 µM
bioavailability [2]: 100%
half-life [3]: 330 min

Structure (SMILES): Cc1c(C(O)(C(C)(C)C)C(F)(F)F)ccc(C#N)c1Cl (stereo not drawn)
EC50 (Androgen receptor): 79.4 nM

Structure (SMILES): CC(C)C(O)(c1ccc(C#N)c(Cl)c1Cl)C(F)(F)F (stereo not drawn)
EC50 (Androgen receptor): 0.794 nM

Structure (SMILES): CC(O)(c1ccc(C#N)c(Cl)c1Cl)C(F)(F)F (stereo not drawn)
EC50 (Androgen receptor): 63.1 nM

Structure (SMILES): N#Cc1ccc(C(O)(c2ccc(Cl)o2)C(F)(F)F)cc1C(F)(F)F (stereo not drawn)
EC50 (Androgen receptor): 2.51 nM

Structure (SMILES): C=CC(O)(c1ccc(C#N)c(C(F)(F)F)c1)C(F)(F)F (stereo not drawn)
EC50 (Androgen receptor): 12.6 nM

Structure (SMILES): Cc1c(C(O)(c2nccs2)C(F)(F)F)ccc(C#N)c1C(F)(F)F (stereo not drawn)
EC50 (Androgen receptor): 10.5 nM

Structure (SMILES): Cc1c(C(O)(C2CC2)C(F)(F)F)ccc(C#N)c1Cl (stereo not drawn)
EC50 (Androgen receptor): 0.2 nM

Structure (SMILES): Cc1c(C(O)(C(F)(F)F)C(F)(F)F)ccc(C#N)c1C(F)(F)F
EC50 (Androgen receptor): 1.58 nM

Structure (SMILES): CC(C)CC(O)(c1ccc(C#N)c(Cl)c1Cl)C(F)(F)F (stereo not drawn)
EC50 (Androgen receptor): 3.16 nM

Structure (SMILES): Cc1c(C(C)(C)C(O)C(F)(F)F)ccc(C#N)c1C(F)(F)F (stereo not drawn)
EC50 (Androgen receptor): 15.8 nM

Structure (SMILES): N#Cc1ccc(C(O)(C2CC2)C(F)(F)F)cc1Cl (stereo not drawn)
EC50 (Androgen receptor): 0.398 nM
solubility kinetic at 1 h [1]: > 400 µM
bioavailability [2]: 80%
clearance [4]: 12 mL/min/kg
half-life [3]: 1080 min

Structure (SMILES): N#Cc1ccc(C(O)(C2CC2)C(F)(F)F)c(Cl)c1Cl (stereo not drawn)
EC50 (Androgen receptor): 0.2 nM

Structure (SMILES): CC(C)C(O)(c1ccc(C#N)c(Cl)c1)C(F)(F)F (stereo not drawn)
EC50 (Androgen receptor): 3.98 nM

Structure (SMILES): N#Cc1ccc(C(O)(c2ccco2)C(F)(F)F)cc1C(F)(F)F (stereo not drawn)
EC50 (Androgen receptor): 1.26 nM

Structure (SMILES): N#Cc1ccc(C(O)(CO)C(F)(F)F)cc1C(F)(F)F (stereo not drawn)
EC50 (Androgen receptor): 10000 nM

Structure (SMILES): Cc1c(C(O)(CC(C)(C)C)C(F)(F)F)ccc(C#N)c1Cl (stereo not drawn)
EC50 (Androgen receptor): 3.98 nM

Structure (SMILES): Cc1c(C(O)(C2CC2)C(F)(F)F)ccc(C#N)c1C(F)(F)F (stereo not drawn)
EC50 (Androgen receptor): 0.0316 nM
solubility kinetic at 1 h [1]: 245 µM (≈ 79.2 µg/mL)
bioavailability [2]: 37%
half-life [3]: 600 min

Structure (SMILES): N#Cc1ccc(C(O)(C(F)(F)F)C(F)(F)F)cc1C(F)(F)F
EC50 (Androgen receptor): 15.8 nM

EC50 (Androgen receptor): 20 nM
Structure (SMILES): Cc1c(C#N)ccc(C(O)(CC(C)(C)C)C(F)(F)F)c1C (stereo not drawn)

Structure (SMILES): CCC(O)(c1ccc(C#N)c(C(F)(F)F)c1)C(F)(F)F (stereo not drawn)
EC50 (Androgen receptor): 3.98 nM
bioavailability [2]: 70%
half-life [3]: 4980 min

Structure (SMILES): CC(C)C(O)(c1ccc(C#N)c(C(F)(F)F)c1)C(F)(F)F (stereo not drawn)
EC50 (Androgen receptor): 7.94 nM

EC50 (Androgen receptor): 1.58 nM
Structure (SMILES): Cc1c(C#N)ccc(C(O)(C2CC2)C(F)(F)F)c1C (stereo not drawn)

Structure (SMILES): Cc1c(C(O)(c2ccc(Cl)s2)C(F)(F)F)ccc(C#N)c1C(F)(F)F (stereo not drawn)
EC50 (Androgen receptor): 5.62 nM

Structure (SMILES): CC(C)(C)CC(O)(c1ccc(C#N)c(Cl)c1Cl)C(F)(F)F (stereo not drawn)
EC50 (Androgen receptor): 3.16 nM

Structure (SMILES): N#Cc1ccc(C(O)(c2cscn2)C(F)(F)F)cc1C(F)(F)F (stereo not drawn)
EC50 (Androgen receptor): 2 nM

Structure (SMILES): Cc1c(C(O)(C(F)(F)F)C(F)(F)F)ccc(C#N)c1Cl
EC50 (Androgen receptor): 20 nM

Structure (SMILES): CCC(O)(c1ccc(C#N)c(Cl)c1Cl)C(F)(F)F (stereo not drawn)
EC50 (Androgen receptor): 2.51 nM

Structure (SMILES): Cc1c(C(C)(O)C(F)(F)F)ccc(C#N)c1C(F)(F)F (stereo not drawn)
EC50 (Androgen receptor): 3.98 nM

Structure (SMILES): N#Cc1ccc(C(O)(C2CC2)C(F)(F)F)cc1C(F)(F)F (stereo not drawn)
EC50 (Androgen receptor): 0.158 nM
bioavailability [2]: 86%
half-life [3]: 1200 min

Structure (SMILES): Cc1c(C(O)(c2ccco2)C(F)(F)F)ccc(C#N)c1C(F)(F)F (stereo not drawn)
EC50 (Androgen receptor): 0.251 nM

Structure (SMILES): CCC(O)(c1ccc(C#N)c(Cl)c1C)C(F)(F)F (stereo not drawn)
EC50 (Androgen receptor): 2 nM

Structure (SMILES): N#Cc1ccc(C(O)(C2CCC2)C(F)(F)F)cc1Cl (stereo not drawn)
EC50 (Androgen receptor): 1.58 nM

Structure (SMILES): N#Cc1ccc(C(O)(c2ccc(Cl)s2)C(F)(F)F)cc1C(F)(F)F (stereo not drawn)
EC50 (Androgen receptor): 20 nM

Structure (SMILES): Cc1c(C(O)(C(C)C)C(F)(F)F)ccc(C#N)c1C(F)(F)F (stereo not drawn)
EC50 (Androgen receptor): 0.251 nM

Structure (SMILES): N#Cc1ccc(C(O)(c2nccs2)C(F)(F)F)cc1C(F)(F)F (stereo not drawn)
EC50 (Androgen receptor): 2 nM

Structure (SMILES): N#Cc1ccc(C(O)(C2CCC2)C(F)(F)F)cc1C(F)(F)F (stereo not drawn)
EC50 (Androgen receptor): 1.58 nM

EC50 (Androgen receptor): 12.6 nM
Structure (SMILES): Cc1c(C#N)ccc(C(O)(C(C)C)C(F)(F)F)c1C (stereo not drawn)

Structure (SMILES): Cc1c(C(O)(c2ccc(Cl)o2)C(F)(F)F)ccc(C#N)c1C(F)(F)F (stereo not drawn)
EC50 (Androgen receptor): 2.88 nM

Structure (SMILES): Cc1c(C(O)(c2cscn2)C(F)(F)F)ccc(C#N)c1C(F)(F)F (stereo not drawn)
EC50 (Androgen receptor): 5.89 nM

Structure (SMILES): CC(C)(C)C(O)(c1ccc(C#N)c(Cl)c1)C(F)(F)F (stereo not drawn)
EC50 (Androgen receptor): 158 nM

Structure (SMILES): N#Cc1ccc(C(O)(C2CCC2)C(F)(F)F)c(Cl)c1Cl (stereo not drawn)
EC50 (Androgen receptor): 0.631 nM

Structure (SMILES): Cc1c(C(O)(C2CCC2)C(F)(F)F)ccc(C#N)c1C(F)(F)F (stereo not drawn)
EC50 (Androgen receptor): 0.2 nM
